Results: ChEMBL document CHEMBL2331523, “Regioselective synthesis of isoxazole-mercaptobenzimidazole hybrids and their in vivo analgesic and anti-inflammatory activity studies” (2013)

Legend:
Assay type in all cases: functional
[1] = system: Rattus norvegicus; assay: Antiinflammatory activity in rat assessed as inhibition of carrageenan-induced paw oedema at 50 mg/kg after 180 mins relative to untreated control; conditions: 3 h
Procedure, shortened: (§1)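 Carrageenan-induced hind-paw oedema (Winter method). The text names both rats and mice. Test agents dosed at 100 mg/kg body weight, reference at 50 mg/kg body weight. Paw thickness measured in mm at 60 and 180 min after carrageenan injection. Percent oedema inhibition calculated against the saline control group. Six animals per group, mean ± SD. One-way ANOVA with Newman-Keuls test.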

[2] = system: Rattus norvegicus; assay: Antiinflammatory activity in rat assessed as inhibition of carrageenan-induced paw oedema at 50 mg/kg after 60 mins relative to untreated control; conditions: 1 h; procedure, shortened: as §1
[3] = system: Mus musculus; assay: Analgesic activity in mouse assessed as increase in paw withdrawal latency at 50 mg/kg after 120 mins by hot plate test (reference value: 6.07 +/- 0.057 secs)

SMILES: O=C(O)Cc1ccccc1Nc1c(Cl)cccc1Cl [DICLOFENAC]
- inhibition in vivo at 50 mg/kg [1]: 45.8%
- inhibition in vivo at 50 mg/kg [2]: 44.5%

SMILES: CC(C)=CCN1CC[C@]2(C)c3cc(O)ccc3C[C@H]1[C@H]2C [(+)-PENTAZOCINE]
- Time [3]: 14.1 s
